This passage reports Activity results from ChEMBL document CHEMBL3784968, “Synthesis and mechanistic aspects of 2-anilinonicotinyl-pyrazolo[1,5-a]pyrimidine conjugates that regulate cell proliferation in MCF-7 cells via estrogen signaling” (2016).

The subject of assay [1] is SiHa. The experiment in a line: Cytotoxicity against human SiHa cells assessed as cell viability after 24 to 48 hrs by MTT assay. Format: functional. The method, boiled down: (§1)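 MTT viability assay in SiHa, HeLa (cervical), MCF-7 (breast) and IMR-32 (neuroblastoma) cells, treated with conjugates over 0.25 to 8 µM for 48 h.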
Background: Formazan colour is commonly taken as a measure of viable cells.

Assay [2] concerns MCF7. The experiment in a line: Cytotoxicity against human MCF7 cells assessed as cell viability after 24 to 48 hrs by MTT assay. It is filed as functional. The method, boiled down:
as §1

Assay [3] can be described thus: Cytotoxicity against human IMR32 cells assessed as cell viability after 24 to 48 hrs by MTT assay. Format: functional, IMR-32. In a few lines:
as §1

Assay [4] deals with HeLa. The assay is described as follows: Cytotoxicity against human HeLa cells assessed as cell viability after 24 to 48 hrs by MTT assay. It is filed as functional. In a few lines: as §1
The subject of assay [5] is MCF7. The experiment in a line: Cell cycle arrest in human MCF7 cells assessed as accumulation at G2/M phase at 8 uM after 48 hrs (reference value: 25%). It is filed as functional. In a few lines:
(§2)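 MCF-7 breast cancer cells exposed 48 h to 4, 8, 16 or 32 µM; doxorubicin as positive control. Cell cycle phase distribution (G0, G1, S, G2/M) read as percentage of cells; G0 fraction taken as apoptotic cells.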

Assay [6] concerns MCF7. The assay is described as follows: Cell cycle arrest in human MCF7 cells assessed as accumulation at G0 phase at 16 uM after 48 hrs (reference value: 3%). Format: functional. The method, boiled down: as §2
For assay [7], the system named is MCF7. The assay is described as follows: Cell cycle arrest in human MCF7 cells assessed as accumulation at G1 phase at 8 uM after 48 hrs (reference value: 63%). Format: functional. In a few lines:
as §2

The subject of assay [8] is MCF7. The experiment in a line: Cell cycle arrest in human MCF7 cells assessed as accumulation at G0 phase at 32 uM after 48 hrs (reference value: 3%). Format: functional. The method, boiled down:
as §2

Assay [9] has as its system MCF7. The assay is described as follows: Cell cycle arrest in human MCF7 cells assessed as accumulation at S phase at 32 uM after 48 hrs (reference value: 9%). It is filed as functional. The method, boiled down: as §2
Assay [10] deals with MCF7. The experiment in a line: Cell cycle arrest in human MCF7 cells assessed as accumulation at G2/M phase at 16 uM after 48 hrs (reference value: 25%). Format: functional. In a few lines: as §2
Assay [11] has as its system MCF7. The assay is described as follows: Cell cycle arrest in human MCF7 cells assessed as accumulation at G1 phase at 16 uM after 48 hrs (reference value: 63%). It is filed as functional. The method, boiled down: as §2
Assay [12] relates to MCF7. The assay is described as follows: Cell cycle arrest in human MCF7 cells assessed as accumulation at S phase at 8 uM after 48 hrs (reference value: 9%). Format: functional. The method, boiled down: as §2
Assay [13] has as its system MCF7. The experiment in a line: Cell cycle arrest in human MCF7 cells assessed as accumulation at G2/M phase at 32 uM after 48 hrs (reference value: 25%). It is filed as functional. The method, boiled down: as §2
Assay [14] deals with MCF7. The experiment in a line: Cell cycle arrest in human MCF7 cells assessed as accumulation at G1 phase at 32 uM after 48 hrs (reference value: 63%). It is filed as functional. In a few lines:
as §2

Assay [15] relates to MCF7. The experiment in a line: Cell cycle arrest in human MCF7 cells assessed as accumulation at S phase at 16 uM after 48 hrs (reference value: 9%). Format: functional. The method, boiled down: as §2
The subject of assay [16] is MCF7. The experiment in a line: Cell cycle arrest in human MCF7 cells assessed as accumulation at S phase at 4 uM after 48 hrs (reference value: 9%). It is filed as functional. The method, boiled down: as §2
In assay [17] the test system is MCF7. The assay is described as follows: Cell cycle arrest in human MCF7 cells assessed as accumulation at G0 phase at 4 uM after 48 hrs (reference value: 3%). It is filed as functional. In a few lines: as §2
Assay [18] has as its system MCF7. The assay is described as follows: Cell cycle arrest in human MCF7 cells assessed as accumulation at G0 phase at 8 uM after 48 hrs (reference value: 3%). Format: functional. The method, boiled down: as §2
Assay [19] deals with MCF7. The assay is described as follows: Cell cycle arrest in human MCF7 cells assessed as accumulation at G2/M phase at 4 uM after 48 hrs (reference value: 25%). It is filed as functional. In a few lines: as §2
The subject of assay [20] is MCF7. The experiment in a line: Cell cycle arrest in human MCF7 cells assessed as accumulation at G1 phase at 4 uM after 48 hrs (reference value: 63%). It is filed as functional. The method, boiled down:
as §2

On to `COc1ccc(Nc2ncccc2C(=O)N2CCN(C(=O)c3cc(-c4ccc(Cl)c(Cl)c4)n4nc(-c5ccccc5)cc4n3)CC2)cc1`, for which the Activity in [1] was found to be 3.92 µM; in assay [2] it was 6.12 µM; in assay [3], 5 µM; in assay [4], 2.64 µM.
Consider `COc1ccc(-c2cc(C(=O)N3CCN(C(=O)c4cccnc4Nc4ccc(F)cc4)CC3)nc3cc(-c4ccccc4)nn23)cc1`, for which the Activity in assay [1] was found to be 5.93 µM; in assay [2], 4.97 µM; in [3] it was 5.87 µM; in assay [4], 3.79 µM.
For `COc1ccc(Nc2ncccc2C(=O)N2CCN(C(=O)c3cc(-c4ccc(F)cc4)n4nc(-c5ccccc5)cc4n3)CC2)cc1`, in that order: 4.56 µM, 8.08 µM, 5.37 µM and 6.6 µM.
The like results for `COc1ccc(Nc2ncccc2C(=O)N2CCN(C(=O)c3cc(-c4ccc(OC)c(OC)c4)n4nc(-c5ccccc5)cc4n3)CC2)cc1` were, in that order, 5.1 µM, 2.85 µM, 5.87 µM and 4.62 µM.
Regarding `COc1cc(-c2cc(C(=O)N3CCN(C(=O)c4cccnc4Nc4ccc(F)cc4)CC3)nc3cc(-c4ccccc4)nn23)cc(OC)c1OC`, the Activity in assay [1] worked out at 5.25 µM; in assay [2], 6.28 µM; in assay [3] it was 5.75 µM; in assay [4], 2.57 µM.
The like results for `COc1ccc(Nc2ncccc2C(=O)N2CCN(C(=O)c3cc(-c4ccc(Cl)c(Cl)c4)n4nc(-c5ccccc5)cc4n3)CC2)cc1OC` were, in that order, 3.73 µM, 5.95 µM, 7.15 µM and 5.11 µM.
For `COc1ccc(-c2cc(C(=O)N3CCN(C(=O)c4cccnc4Nc4ccc(OC)c(OC)c4)CC3)nc3cc(-c4ccccc4)nn23)cc1`, in that order: 3.73 µM, 2.53 µM, 5.12 µM and 5.87 µM.
For `COc1ccc(Nc2ncccc2C(=O)N2CCN(C(=O)c3cc(-c4cc(OC)c(OC)c(OC)c4)n4nc(-c5ccccc5)cc4n3)CC2)cc1OC`, in that order: 3.73 µM, 4.24 µM, 5.75 µM and 6.08 µM.
As for `COc1ccc(Nc2ncccc2C(=O)N2CCN(C(=O)c3cc(-c4cc(OC)c(OC)c(OC)c4)n4nc(-c5ccccc5)cc4n3)CC2)cc1`, the Activity in assay [1] is 3.87 µM; in assay [2] it was 3.02 µM; in assay [3] it was 5.87 µM; in [4], 2.85 µM.
For `COc1ccc(-c2cc(C(=O)N3CCN(C(=O)c4cccnc4Nc4cc(OC)c(OC)c(OC)c4)CC3)nc3cc(-c4ccccc4)nn23)cc1`, in that order: 6.08 µM, 3.83 µM, 6.62 µM and 4.24 µM.
For `COc1cc(Nc2ncccc2C(=O)N2CCN(C(=O)c3cc(-c4ccc(F)cc4)n4nc(-c5ccccc5)cc4n3)CC2)cc(OC)c1OC`, in that order: 4.07 µM, 7.59 µM, 5 µM and 4.31 µM.
For `O=C(c1cc(-c2ccc(F)cc2)n2nc(-c3ccccc3)cc2n1)N1CCN(C(=O)c2cccnc2Nc2ccc(F)cc2)CC1`, in that order: 7.21 µM, 3.34 µM, 5.62 µM and 3.86 µM.
Turning to `COc1ccc(-c2cc(C(=O)N3CCN(C(=O)c4cccnc4Nc4ccccc4)CC3)nc3cc(-c4ccccc4)nn23)cc1OC`, the Activity in assay [1] was determined as 5.93 µM; in assay [2], 6.12 µM; in assay [3], 6.5 µM; in assay [4] it was 2.88 µM.
As to `COc1ccc(Nc2ncccc2C(=O)N2CCN(C(=O)c3cc(-c4ccc(F)cc4)n4nc(-c5ccccc5)cc4n3)CC2)cc1OC`, the Activity came out at 6.62 µM in assay [1], 2.69 µM in [2], 5.25 µM in assay [3] and 6.33 µM in assay [4].
`COc1ccc(-c2cc(C(=O)N3CCN(C(=O)c4cccnc4Nc4cc(OC)c(OC)c(OC)c4)CC3)nc3cc(-c4ccccc4)nn23)cc1OC`: the Activity came out at 7.65 µM in assay [1], 7.34 µM in assay [2], 4.88 µM in [3] and 4.24 µM in [4].
For `O=C(c1cc(-c2ccc(Cl)c(Cl)c2)n2nc(-c3ccccc3)cc2n1)N1CCN(C(=O)c2cccnc2Nc2ccc(F)cc2)CC1`, the Activity was 5.27 µM in assay [1], 4.73 µM in assay [2], 5.87 µM in assay [3] and 4.27 µM in assay [4].
For `COc1ccc(Nc2ncccc2C(=O)N2CCN(C(=O)c3cc(-c4ccc(OC)cc4)n4nc(-c5ccccc5)cc4n3)CC2)cc1`, in that order: 4.36 µM, 2.93 µM, 6.37 µM and 3.72 µM.
As to `COc1cccc2c1C(=O)c1c(O)c3c(c(O)c1C2=O)C[C@@](O)(C(=O)CO)C[C@@H]3O[C@H]1C[C@H](N)[C@H](O)[C@H](C)O1` [DOXORUBICIN], the Activity in assay [5] worked out at 50%; in assay [6], 6%; in assay [1], 3.93 µM; in [2], 0.473 µM; in assay [7], 37%; in [3], 4.5 µM. Moreover, the Activity in assay [8] was found to be 8%; in [9], 10%; in assay [10], 49%; in assay [11], 34%; in [12] it was 9%; in assay [13], 46%. The Activity in assay [14] was determined as 36%; in [15] it was 11%; in assay [16], 8%; in assay [4], 1.25 µM; in assay [17], 1%; in assay [18] it was 4%. The Activity in [19] stood at 48%; in [20], 44%.
On to `COc1ccc(Nc2ncccc2C(=O)N2CCN(C(=O)c3cc(-c4ccc(OC)c(OC)c4)n4nc(-c5ccccc5)cc4n3)CC2)cc1OC`, for which the Activity in assay [1] amounted to 5.93 µM; in [2], 2.61 µM; in [3], 5.25 µM; in assay [4], 5.7 µM.
For `COc1cc(-c2cc(C(=O)N3CCN(C(=O)c4cccnc4Nc4ccccc4)CC3)nc3cc(-c4ccccc4)nn23)cc(OC)c1OC`, the Activity in assay [1] was found to be 5.1 µM; in [2], 6.93 µM; in [3] it was 7.25 µM; in [4] it was 2.99 µM.
The like results for `COc1cc(Nc2ncccc2C(=O)N2CCN(C(=O)c3cc(-c4ccc(Cl)c(Cl)c4)n4nc(-c5ccccc5)cc4n3)CC2)cc(OC)c1OC` were, in that order, 3.65 µM, 5.38 µM, 5.62 µM and 4.52 µM.
The like results for `O=C(c1cc(-c2ccc(Cl)c(Cl)c2)n2nc(-c3ccccc3)cc2n1)N1CCN(C(=O)c2cccnc2Nc2ccccc2)CC1` were, in that order, 5.93 µM, 5.3 µM, 7.87 µM and 2.57 µM.
The like results for `COc1ccc(-c2cc(C(=O)N3CCN(C(=O)c4cccnc4Nc4ccc(F)cc4)CC3)nc3cc(-c4ccccc4)nn23)cc1OC` were, in that order, 5.64 µM, 7.02 µM, 5.87 µM and 3.16 µM.
